Active and inactive are the calls of the source. The rule behind the calls is not given here.
Experiments:
[1] = Clearance in Sprague-Dawley rat at 1 mg/kg, iv by LC-MS/MS analysis; type: ADME, organism-based; settings: in vivo
Summary of the method: (§1)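 Male Sprague-Dawley rats (about 200‒220 g; n = 6) were fasted overnight and given a single 1 mg/kg iv dose in DMSO:castor oil:saline (3:3:94). Blood was sampled from the orbital artery into heparin tubes. Plasma was analysed by LC/MS/MS (ESI, MRM), and parameters came from noncompartmental analysis. Values are mean ± SD.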

[2] = AUC (0 to infinity) in Sprague-Dawley rat at 1 mg/kg, iv by LC-MS/MS analysis; type: ADME, organism-based; parameters: dose 1 mg/kg, time infinity, route intravenous; settings: in vivo
[3] = Volume of distribution at steady state in Sprague-Dawley rat at 1 mg/kg, iv by LC-MS/MS analysis; type: ADME, organism-based; settings: in vivo, read-out: Vdss; summary of the method: as §1
[4] = molecular target: Ubiquitin-conjugating enzyme E2 L3 (Homo sapiens) (UniProt P68036); assay: Inhibition of UbcH7 (unknown origin) at 2.5 to 10 uM preincubated for 15 mins followed by E1, Ub and ATP addition measured after 40 mins by Western blot analysis
[5] = molecular target: T1, Ubiquitin-conjugating enzyme E2 C (Homo sapiens) (UniProt O00762); assay: Inhibition of UbcH10 (unknown origin) at 2.5 to 10 uM preincubated for 15 mins followed by E1, Ub and ATP addition measured after 40 mins by Western blot analysis
T1 sequence (whole entry): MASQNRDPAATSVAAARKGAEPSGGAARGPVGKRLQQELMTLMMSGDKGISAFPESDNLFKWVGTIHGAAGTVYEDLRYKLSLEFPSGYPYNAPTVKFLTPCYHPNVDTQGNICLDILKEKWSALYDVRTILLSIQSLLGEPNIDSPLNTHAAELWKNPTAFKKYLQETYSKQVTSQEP

[6] = molecular target: T2, Ubiquitin-conjugating enzyme E2 K (Homo sapiens) (UniProt P61086); assay: Inhibition of E2-25K (unknown origin) at 2.5 to 10 uM preincubated for 15 mins followed by E1, Ub and ATP addition measured after 40 mins by Western blot analysis
T2 sequence (whole entry): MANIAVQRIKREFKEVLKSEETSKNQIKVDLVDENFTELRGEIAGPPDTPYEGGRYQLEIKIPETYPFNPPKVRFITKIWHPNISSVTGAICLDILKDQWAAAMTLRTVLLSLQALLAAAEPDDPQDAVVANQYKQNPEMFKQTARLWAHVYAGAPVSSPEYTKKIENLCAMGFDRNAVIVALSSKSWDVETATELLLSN

[7] = molecular target: Ubiquitin-conjugating enzyme E2 D3 (Mus musculus) (UniProt P61079); assay: Inhibition of UbcH5c in mouse b.End3 cells assessed as decrease in TNF-alpha-mediated IkB-alpha phosphorylation preincubated for 2 hrs followed by TNF-alpha stimulation for 20 mins by Western blot analysis; type: cell-based
Summary of the method: (§2)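 bEnd.3 cells (DMEM, 10% FBS) were pretreated with compound at 2.5, 5 or 10 µM for 2 h, then stimulated with 20 ng/mL TNF-α (15 min in the methods, 20 min in the legend). Lysates were run on 10% SDS-PAGE and immunoblotted for phospho-IκBα, IκBα, phospho-p65 and p65, with GAPDH as loading control.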

[8] = molecular target: Ubiquitin-conjugating enzyme E2 D3 (Mus musculus) (UniProt P61079); assay: Inhibition of UbcH5c in mouse b.End3 cells assessed as decrease in TNF-alpha-mediated IkB-alpha degradation preincubated for 2 hrs followed by TNF-alpha stimulation for 20 mins by Western blot analysis; type: cell-based; summary of the method: as §2
[9] = molecular target: Ubiquitin-conjugating enzyme E2 D3 (Mus musculus) (UniProt P61079); assay: Inhibition of UbcH5c in mouse b.End3 cells assessed as decrease in TNF-alpha-mediated p65 phosphorylation preincubated for 2 hrs followed by TNF-alpha stimulation for 20 mins by Western blot analysis; type: cell-based; summary of the method: as §2
[10] = molecular target: Ubiquitin-conjugating enzyme E2 D1 (Homo sapiens) (UniProt P51668); assay: Inhibition of UbcH5a (unknown origin) at 2.5 to 10 uM preincubated for 15 mins followed by E1, Ub and ATP addition measured after 40 mins by Western blot analysis
[11] = molecular target: Ubiquitin-conjugating enzyme E2 D2 (Homo sapiens) (UniProt P62837); assay: Inhibition of UbcH5b (unknown origin) at 2.5 to 10 uM preincubated for 15 mins followed by E1, Ub and ATP addition measured after 40 mins by Western blot analysis
[12] = Tmax in Sprague-Dawley rat at 5 mg/kg, po via gavage by LC-MS/MS analysis; type: ADME, organism-based; settings: in vivo
Summary of the method: (§3)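 Male Sprague-Dawley rats (about 200‒220 g; n = 6) were fasted overnight and gavaged with 5 mg/kg as a suspension in 0.5% methylcellulose. Blood was taken from the orbital artery at 0.083–24 h into heparin tubes. Plasma was quantified by LC/MS/MS (ESI, MRM), with noncompartmental analysis. Bioavailability was referenced to a 1 mg/kg iv dose. Values are mean ± SD.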

[13] = Cmax in Sprague-Dawley rat at 5 mg/kg, po via gavage by LC-MS/MS analysis; type: ADME, organism-based; parameters: dose 5 mg/kg, route oral; settings: in vivo; summary of the method: as §3
[14] = AUC (0 to infinity) in Sprague-Dawley rat at 5 mg/kg, po via gavage by LC-MS/MS analysis; type: ADME, organism-based; parameters: dose 5 mg/kg, time infinity, route oral; settings: in vivo
Summary of the method: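 Male Sprague-Dawley rats (about 200‒220 g), n = 6, fasted overnight; single oral gavage at 5 mg/kg as a suspension in 0.5% methylcellulose. Blood was drawn from the orbital artery into heparin tubes at 0.083–24 h. Plasma was analysed by LC/MS/MS (ESI, MRM). AUC(0-∞) came from noncompartmental analysis, reported as mean ± SD of six rats.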

[15] = Oral bioavailability in Sprague-Dawley rat at 5 mg/kg via gavage by LC-MS/MS analysis; type: ADME, organism-based; settings: in vivo; summary of the method: as §3
[16] = Half life in rat liver microsomes at 5 uM in preincubated for 3 mins followed by NADPH addition measured up to 90 mins; type: ADME, microsome
Summary of the method: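 Rat liver microsomes (0.5 mg/mL) were used in 100 mM potassium phosphate, pH 7.4, with compound at 5 µM final. After 3 min preincubation at 37 °C, an NADPH-generating system was added (4 mM MgCl2, 1 mM NADP+, 10 mM glucose 6-phosphate, 1 unit/mL G6PDH). Incubation continued for 0–90 min and was stopped with ice-cold acetonitrile.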

[17] = Half life in rat whole blood at 5 uM; type: ADME
Summary of the method: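 Compound (5 µM final, from a 25 mM DMSO stock) was incubated at 37 °C in rat plasma (0–90 min) or rat whole blood (0, 5, 10, 30, 60, 90 min). Reactions were quenched with ice-cold acetonitrile, centrifuged, and the supernatants analysed.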

[18] = molecular target: Ubiquitin-conjugating enzyme E2 D3 (Mus musculus) (UniProt P61079); assay: Inhibition of UbcH5c in mouse b.End3 cells assessed as decrease in TNF-alpha-mediated IkB-alpha phosphorylation at 10 uM preincubated for 2 hrs followed by TNF-alpha stimulation for 20 mins by Western blot analysis; type: cell-based; summary of the method: as §2
[19] = in vitro; settings: human, HEK-293T cells
[20] = molecular target: Ubiquitin-conjugating enzyme E2 D3 (Mus musculus) (UniProt P61079); assay: Inhibition of UbcH5c in mouse b.End3 cells assessed as decrease in TNF-alpha-mediated IkB-alpha degradation at 10 uM preincubated for 2 hrs followed by TNF-alpha stimulation for 15 mins by Western blot analysis

Ubiquitin-conjugating enzyme E2 D3 (Mus musculus), sequence (P61079 whole entry, looked up): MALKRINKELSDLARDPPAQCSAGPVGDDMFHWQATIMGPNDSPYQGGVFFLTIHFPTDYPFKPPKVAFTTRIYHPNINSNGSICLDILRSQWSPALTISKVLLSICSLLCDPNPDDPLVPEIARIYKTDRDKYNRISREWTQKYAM
Ubiquitin-conjugating enzyme E2 L3 (Homo sapiens), sequence (P68036 whole entry): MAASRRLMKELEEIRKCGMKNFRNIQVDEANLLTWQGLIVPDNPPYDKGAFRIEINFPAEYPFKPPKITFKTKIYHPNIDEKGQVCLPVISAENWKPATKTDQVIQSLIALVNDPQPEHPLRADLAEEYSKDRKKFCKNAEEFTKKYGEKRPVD
Ubiquitin-conjugating enzyme E2 D2 (Homo sapiens), sequence (P62837 whole entry, looked up): as the sequence (P61079 whole entry, looked up) above, with N7H, S11N, D132E, S138A counted along it
Ubiquitin-conjugating enzyme E2 D1 (Homo sapiens), sequence (P51668 whole entry): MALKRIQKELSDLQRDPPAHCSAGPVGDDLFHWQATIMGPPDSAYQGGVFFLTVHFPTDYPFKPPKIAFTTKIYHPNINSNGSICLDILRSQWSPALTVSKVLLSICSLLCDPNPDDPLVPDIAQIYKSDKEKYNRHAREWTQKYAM

## C=C1C(=O)O[C@H]2c3c(C)c(OCc4ccccc4Br)cc(C)c3CC[C@@H]12
[1]
  clearance: 41.3 mL/min/kg
[2]
  AUC(0-inf): 408 ng·h/mL
[3]
  Vd: 6.26 L/kg
[4]
  inhibition: Active
[5]
  inhibition: Active
[6]
  inhibition: inactive
[7]
  inhibition: Dose-dependent effect
[8]
  inhibition: Dose-dependent effect
[9]
  inhibition: Dose-dependent effect
[10]
  inhibition: Active
[11]
  inhibition: Active
[12]
  Tmax: 3.83 h
[13]
  Cmax: 42.2 ng/mL
[14]
  AUC(0-inf): 314 ng·h/mL
[15]
  bioavailability: 16.8%
[16]
  half-life at 5 µM: 126 min
[17]
  half-life at 5 µM: 39.8 min
[18]
  inhibition: Active
[19]
  cytotoxicity at 5 µM: < 20%
[20]
  inhibition: Active

Reference: ChEMBL document CHEMBL4028851, “Discovery of Potent Small-Molecule Inhibitors of Ubiquitin-Conjugating Enzyme UbcH5c from α-Santonin Derivatives” (J Med Chem, 2017)
